For orientation: MFC means the smallest concentration meeting the test's criterion for killing the fungus. One may read the MIC as the smallest concentration in the dilution series that meets the test's criterion for growth inhibition. The term MIC50 denotes an inhibitory concentration at the 50% level, which refers to growth in some studies and to a panel of isolates in others. In general, MIC90 refers to the lowest concentration that inhibits either 90% of growth or 90% of the strains tested, depending on the study. As usually defined, the CC50 is the concentration at which the toxic effect on the cells reaches its halfway point.

In brackets after ≈: the same amount, converted by molar mass.

One series concerns Candida parapsilosis. Description: Antifungal activity against Candida parapsilosis ATCC 22019 at 35 degC after 48 hrs by broth microdilution test. The series is classed as functional. Particulars: Lodderomyces parapsilosis, ATCC 22019, 48 h; for MFC: read-out: MFC; for MIC: read-out: MIC. A digest of the protocol:
(§1)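 Broth microdilution per NCCLS M27-A2. Stocks in 100% DMSO, diluted in RPMI 1640 with 0.165 M MOPS at pH 7.0; final range 0.25–128 µg/mL. Inoculum 1000–5000 cells/mL from SDA subcultures. […] C. parapsilosis ATCC22019 served as QC strain.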
A general note: In broth dilution the organism is exposed to a series of concentrations in liquid medium.

Series [1] concerns Candida albicans. Description: Antifungal activity against Candida albicans ATCC 10261 at 35 degC after 48 hrs by broth microdilution test. Type of series: functional. Particulars: Candida albicans, ATCC 10261, 48 h; for MIC: read-out: MIC; for MIC50: read-out: MIC50; for MIC90: read-out: MIC90. A digest of the protocol:
as §1

Series [2] relates to Candida albicans. Description: Antifungal activity against Candida albicans ATCC 10261 at 35 degC after 48 to 96 hrs by broth microdilution test. Conditions: for MFC: Candida albicans, ATCC 10261, read-out: MFC. The series is classed as functional. Put shortly: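 Minimal fungicidal concentration for Candida. […] MFC is the lowest concentration allowing fewer than two colonies (99% killing).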

The nature of series [3]: Cytotoxicity against human U937 cells assessed as reduction of cell viability after 24 hrs by MTT assay. Type of series: cell-based, U-937. A digest of the protocol: (§2)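 U937 and K562 cells, from ATCC, plated at 5 × 10^4/mL in phenol-red-free RPMI-1640 with 20% FBS and penicillin/streptomycin. Compounds added 2 h later at 25–100 µg/mL, then 24 h at 37 °C. MTT at 1 mg/mL for 3 h, formazan dissolved in isopropanol with 0.1 N HCl, absorbance read at 570 nm. CC50 is the concentration reducing viability by 50% versus the drug-free control.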
A general note: Formazan colour is commonly taken as a measure of viable cells.

The nature of series [4]: Cytotoxicity against human K562 cells after assessed as reduction of cell viability 24 hrs by MTT assay. The series is classed as cell-based. Put shortly: as §2
Series [5] deals with Candida albicans. Put plainly: Antifungal activity against fluconazole-resistant Candida albicans isolated from oropharyngeal or vaginal disease patient after 48 hrs by broth microdilution test. Type of series: functional.
In series [6] the test system is Candida albicans. Put plainly: Antifungal activity against fluconazole-sensitive Candida albicans Fe40 at 35 degC after 48 hrs by broth microdilution test. Type of series: functional. Put shortly: as §1
The test system of series [7] is Arthrodermataceae. Put plainly: Antifungal activity against dermatophytes at 28 degC after 7 days by broth microdilution test. Type of series: functional. Particulars: 168 h. A digest of the protocol: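 Ten clinical isolates (two M. canis, five M. gypseum, three T. mentagrophytes) tested by NCCLS M38-A broth microdilution in MOPS-buffered RPMI 1640, pH 7.0, over 0.25–128 µg/mL. Conidial/hyphal suspension from PDA slants (28 °C, 7 days) adjusted to 65–70% transmittance at OD530, then diluted 1:50.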

Series [8] deals with Arthrodermataceae. Description: Antifungal activity against dermatophytes at 28 degC after 5 days by broth microdilution test. Conditions: for MFC: Arthrodermataceae.
For series [9], the system named is Arthrodermataceae. Description: Antifungal activity against dermatophytes at 28 degC after 48 to 96 hrs by broth microdilution test.

As to `Cc1ccc(OC(CCn2ccnc2)c2ccc(F)cc2)cc1` (stereo not given), the MFC in the series on Candida parapsilosis turned out to be 32 µg/mL (≈ 103 µM); in the series on Candida albicans [2], 23 µg/mL (≈ 74.1 µM); against Arthrodermataceae [8], 16 µg/mL (≈ 51.6 µM). Besides, the minimum inhibitory concentration (MIC) worked out at 4 µg/mL (≈ 12.9 µM) in the series with Candida parapsilosis; 7 µg/mL (≈ 22.6 µM) in the series on Candida albicans [1]; 9.6 µg/mL (≈ 30.9 µM) with Candida albicans [5]; 4 µg/mL (≈ 12.9 µM) against Candida albicans [6]; 10 µg/mL (≈ 32.2 µM) against Arthrodermataceae [7]. The MIC50 in the series on Candida albicans [1] was 4 µg/mL (≈ 12.9 µM); in the series on Arthrodermataceae [7], 8 µg/mL (≈ 25.8 µM). In addition, the figures for the MIC90 with Candida albicans [1] and against Arthrodermataceae [7] were 8 µg/mL (≈ 25.8 µM) and 16 µg/mL (≈ 51.6 µM), respectively. Further, the MFC50 against Candida albicans [2] and against Arthrodermataceae [9] was 16 µg/mL (≈ 51.6 µM) throughout. The values for the MFC90 against Candida albicans [2] and in the series with Arthrodermataceae [8] were 32 µg/mL (≈ 103 µM) and 16 µg/mL (≈ 51.6 µM), respectively. The CC50 at 24 h in [3] amounted to 120 µM; in [4], 383 µM.

Turning to `Fc1ccc(C(CCn2ccnc2)Oc2ccc(Cl)cc2Cl)cc1` (stereo not given), the MFC in the series on Candida parapsilosis was 4 µg/mL (≈ 11 µM); in the series on Candida albicans [2], 6.9 µg/mL (≈ 18.9 µM); in the series with Arthrodermataceae [8] it was 41 µg/mL (≈ 112 µM). The MIC stood at 0.5 µg/mL (≈ 1.37 µM) in the series on Candida parapsilosis; 2.9 µg/mL (≈ 7.94 µM) in the series with Candida albicans [1]; 5.6 µg/mL (≈ 15.3 µM) against Candida albicans [5]; 2 µg/mL (≈ 5.48 µM) in the series with Candida albicans [6]; 13.5 µg/mL (≈ 37 µM) against Arthrodermataceae [7]. Also, the MIC50 came out at 4 µg/mL (≈ 11 µM) in the series with Candida albicans [1] and 16 µg/mL (≈ 43.8 µM) in the series on Arthrodermataceae [7]. Besides, the figures for the MIC90 in the series with Candida albicans [1] and in the series with Arthrodermataceae [7] were 4 µg/mL (≈ 11 µM) and 16 µg/mL (≈ 43.8 µM), respectively. The MFC50 against Candida albicans [2] is 8 µg/mL (≈ 21.9 µM); against Arthrodermataceae [9], 32 µg/mL (≈ 87.6 µM). The MFC90 in the series on Candida albicans [2] was 8 µg/mL (≈ 21.9 µM); in the series with Arthrodermataceae [8], 64 µg/mL (≈ 175 µM). Also, the CC50 at 24 h stood at 120 µM in [3] and 74.2 µM in series [4].

Regarding `Fc1ccc(C(CCn2ccnc2)Oc2cc(Cl)cc(Cl)c2)cc1` (stereo not given), the MFC is 4 µg/mL (≈ 11 µM) with Candida parapsilosis, 11.7 µg/mL (≈ 32 µM) with Candida albicans [2] and 28.5 µg/mL (≈ 78 µM) with Arthrodermataceae [8]. Also, the MIC with Candida parapsilosis is 1 µg/mL (≈ 2.74 µM); in the series on Candida albicans [1] it was 8.8 µg/mL (≈ 24.1 µM); in the series with Candida albicans [5] it was 12.8 µg/mL (≈ 35 µM); in the series with Candida albicans [6], 8 µg/mL (≈ 21.9 µM); in the series with Arthrodermataceae [7], 16.2 µg/mL (≈ 44.4 µM). For the same compound, the MIC50 in the series on Candida albicans [1] is 8 µg/mL (≈ 21.9 µM); with Arthrodermataceae [7] it was 16 µg/mL (≈ 43.8 µM). In addition, the MIC90 in the series on Candida albicans [1] and in the series on Arthrodermataceae [7] was 16 µg/mL (≈ 43.8 µM) in each case. Further, the MFC50 in the series on Candida albicans [2] was 16 µg/mL (≈ 43.8 µM); with Arthrodermataceae [9], 32 µg/mL (≈ 87.6 µM). For the same compound, the MFC90 against Candida albicans [2] turned out to be 16 µg/mL (≈ 43.8 µM); against Arthrodermataceae [8], 32 µg/mL (≈ 87.6 µM). Further, the CC50 at 24 h was determined as 160 µM in series [3] and 98.1 µM in series [4].

Turning to `Cc1ccc(OC(CCn2ccnc2)c2ccc(C)cc2)cc1` (stereo not given), the MFC amounted to 8 µg/mL (≈ 26.1 µM) with Candida parapsilosis, 20.5 µg/mL (≈ 66.9 µM) in the series with Candida albicans [2] and 30.4 µg/mL (≈ 99.2 µM) against Arthrodermataceae [8]. Moreover, the MIC in the series on Candida parapsilosis came out at 2 µg/mL (≈ 6.53 µM); in the series with Candida albicans [1], 4 µg/mL (≈ 13.1 µM); with Candida albicans [5], 4.8 µg/mL (≈ 15.7 µM); against Candida albicans [6] it was 4 µg/mL (≈ 13.1 µM); against Arthrodermataceae [7], 8 µg/mL (≈ 26.1 µM). Further, the MIC50 in the series on Candida albicans [1] was determined as 4 µg/mL (≈ 13.1 µM); with Arthrodermataceae [7], 8 µg/mL (≈ 26.1 µM). Also, the MIC90 came to 4 µg/mL (≈ 13.1 µM) with Candida albicans [1] and 8 µg/mL (≈ 26.1 µM) against Arthrodermataceae [7]. Also, the values for the MFC50 against Candida albicans [2] and against Arthrodermataceae [9] were 16 µg/mL (≈ 52.2 µM) and 32 µg/mL (≈ 104 µM), respectively. Also, the MFC90 in the series on Candida albicans [2] and against Arthrodermataceae [8] was 32 µg/mL (≈ 104 µM) each time. Also, the CC50 at 24 h in series [3] worked out at 263 µM; in series [4], 191 µM.

Regarding `C[C@@H](c1ncncc1F)[C@](O)(Cn1cncn1)c1ccc(F)cc1F` [VORICONAZOLE], the results for the MFC with Candida parapsilosis, in the series on Candida albicans [2] and with Arthrodermataceae [8] were 0.125 µg/mL (≈ 0.358 µM), 26 µg/mL (≈ 74.4 µM) and 0.9 µg/mL (≈ 2.58 µM), respectively. The MIC is 0.015 µg/mL (≈ 0.0429 µM) in the series on Candida parapsilosis; 0.89 µg/mL (≈ 2.55 µM) with Candida albicans [1]; 16 µg/mL (≈ 45.8 µM) against Candida albicans [5]; 0.016 µg/mL (≈ 0.0458 µM) against Candida albicans [6]; 0.03 µg/mL (≈ 0.0859 µM) in the series with Arthrodermataceae [7]. The MIC50 with Candida albicans [1] is 0.25 µg/mL (≈ 0.716 µM); against Arthrodermataceae [7] it was 0.016 µg/mL (≈ 0.0458 µM). For the same compound, the figures for the MIC90 in the series on Candida albicans [1] and in the series on Arthrodermataceae [7] were > 1 µg/mL and 0.06 µg/mL (≈ 0.172 µM), respectively. In addition, the figures for the MFC50 with Candida albicans [2] and in the series on Arthrodermataceae [9] were >16 µg/mL and 1 µg/mL (≈ 2.86 µM), respectively. Also, the MFC90 is >16 µg/mL in the series on Candida albicans [2] and 1 µg/mL (≈ 2.86 µM) against Arthrodermataceae [8].

In the case of `Clc1ccc(C(CCn2ccnc2)Oc2ccccc2Cl)cc1` (stereo not given), in the series on Candida parapsilosis, the minimal fungicidal concentration (MFC) was 32 µg/mL (≈ 92.2 µM) and the minimal inhibitory concentration (MIC) stood at 4 µg/mL (≈ 11.5 µM). Besides, in the series on Candida albicans [1], the MIC was 7.7 µg/mL (≈ 22.2 µM), the MIC50 is 8 µg/mL (≈ 23 µM) and the MIC90 stood at 8 µg/mL (≈ 23 µM). In addition, in the series on Candida albicans [2], the MFC50 is 32 µg/mL (≈ 92.2 µM), the MFC90 turned out to be 32 µg/mL (≈ 92.2 µM) and the MFC came to 27 µg/mL (≈ 77.8 µM). Also, the CC50 at 24 h in series [3] was 209 µM. The CC50 at 24 h in [4] amounted to 205 µM. Further, 8 µg/mL (≈ 23 µM) was the least that counted as inhibitory in the series with Candida albicans [5] (MIC). Further, 8 µg/mL (≈ 23 µM) was the least that counted as inhibitory in the series with Candida albicans [6] (MIC).

These data come from ChEMBL document CHEMBL1157464, “1-[(3-Aryloxy-3-aryl)propyl]-1H-imidazoles, new imidazoles with potent activity against Candida albicans and dermatophytes. Synthesis, structure-activity relationship, and molecular modeling studies” (J Med Chem, 2008).
